One test deals with T1, recombinant human TDP2 (Homo sapiens, UniProt O95551).
T1 sequence (O95551 1-362): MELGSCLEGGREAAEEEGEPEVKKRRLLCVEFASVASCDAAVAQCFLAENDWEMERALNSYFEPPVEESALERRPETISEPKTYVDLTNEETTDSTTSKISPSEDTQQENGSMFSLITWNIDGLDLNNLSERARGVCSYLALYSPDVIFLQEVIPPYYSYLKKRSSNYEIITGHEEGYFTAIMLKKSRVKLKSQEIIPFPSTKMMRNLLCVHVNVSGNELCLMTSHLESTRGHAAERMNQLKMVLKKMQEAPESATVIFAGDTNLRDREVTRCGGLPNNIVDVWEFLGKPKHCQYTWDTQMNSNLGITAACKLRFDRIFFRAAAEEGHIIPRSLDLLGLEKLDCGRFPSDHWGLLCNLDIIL
Kind of test: Recombinant TDP2 assay. The test is classed as biochemical. Conditions: inactive, i.e. IC50 >111 μM.

The target in test [1] is T2, TOP1 (Homo sapiens, UniProt P11387).
T2 sequence (P11387 1-765): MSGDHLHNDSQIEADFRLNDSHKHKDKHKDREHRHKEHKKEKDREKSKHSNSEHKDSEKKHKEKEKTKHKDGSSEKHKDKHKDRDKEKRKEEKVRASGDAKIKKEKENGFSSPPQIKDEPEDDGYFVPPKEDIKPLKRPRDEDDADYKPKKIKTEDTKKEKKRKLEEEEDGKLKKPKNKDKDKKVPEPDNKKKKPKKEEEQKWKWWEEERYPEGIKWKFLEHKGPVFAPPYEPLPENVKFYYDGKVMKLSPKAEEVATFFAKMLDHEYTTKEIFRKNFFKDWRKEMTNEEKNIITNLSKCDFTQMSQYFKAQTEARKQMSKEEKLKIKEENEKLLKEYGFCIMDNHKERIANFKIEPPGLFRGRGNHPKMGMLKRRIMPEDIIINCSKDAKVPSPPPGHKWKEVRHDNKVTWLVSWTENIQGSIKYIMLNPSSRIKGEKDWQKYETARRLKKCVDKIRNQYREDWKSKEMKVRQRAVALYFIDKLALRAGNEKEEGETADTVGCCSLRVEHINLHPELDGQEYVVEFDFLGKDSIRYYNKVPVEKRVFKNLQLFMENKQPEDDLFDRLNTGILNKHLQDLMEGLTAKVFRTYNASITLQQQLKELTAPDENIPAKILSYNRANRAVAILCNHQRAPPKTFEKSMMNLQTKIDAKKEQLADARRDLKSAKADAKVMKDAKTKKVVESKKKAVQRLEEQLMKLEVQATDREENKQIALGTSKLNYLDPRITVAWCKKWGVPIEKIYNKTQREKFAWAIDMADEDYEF
Kind of test: TOP1-mediated relaxation assay. Conditions: 25 μM concentration. In kind it is biochemical.

Another test deals with TOP2. Nature of the test: TOP2-mediated relaxation assay. The test is classed as biochemical. Conditions: 25 μM concentration.
The target in a further test is recombinant TDP1 (Homo sapiens, UniProt Q9NUW8). Nature of the test: Recombinant TDP1 assay. The test is classed as biochemical. Conditions: highest concentration tested 111 μM. The gist of the method: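 Test compound was run as six or eight three-fold dilutions from 111 μM down to 0.46 μM or 0.051 μM against recombinant TDP1. Reactions were stopped with 1 volume of gel loading buffer (99.5% formamide, 5 mM EDTA, xylene cyanol, bromophenol blue) and resolved by 16% denaturing PAGE. Dried gels were phosphorimaged and quantified by densitometry.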

Test [2] concerns the target T2, TOP1. Nature of the test: TOP1-mediated DNA cleavage assay. The test is classed as biochemical. The note with it: up to 100 μM.
The target of test [3] is TOP2-DNA covalent cleavage complexes (TOP2cc) in CCRF-CEM cells (Homo sapiens, UniProt P11388). Kind of test: In vivo complex of enzyme. Conditions: 2 h treatment, up to 50 μM. The test is classed as cell-based. An outline of the steps:
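CCRF-CEM cells (60 × 10^5) exposed to test compound for 2 h, then lysed with 1% Sarkosyl. DNA was isolated, and TOP2–DNA covalent complexes were detected by Western slot blot using a mouse anti-human TOP2α antibody.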

“Also recorded” adds a separate entry of the source.

Sequence of recombinant TDP1 (Q9NUW8 whole entry, species assumed): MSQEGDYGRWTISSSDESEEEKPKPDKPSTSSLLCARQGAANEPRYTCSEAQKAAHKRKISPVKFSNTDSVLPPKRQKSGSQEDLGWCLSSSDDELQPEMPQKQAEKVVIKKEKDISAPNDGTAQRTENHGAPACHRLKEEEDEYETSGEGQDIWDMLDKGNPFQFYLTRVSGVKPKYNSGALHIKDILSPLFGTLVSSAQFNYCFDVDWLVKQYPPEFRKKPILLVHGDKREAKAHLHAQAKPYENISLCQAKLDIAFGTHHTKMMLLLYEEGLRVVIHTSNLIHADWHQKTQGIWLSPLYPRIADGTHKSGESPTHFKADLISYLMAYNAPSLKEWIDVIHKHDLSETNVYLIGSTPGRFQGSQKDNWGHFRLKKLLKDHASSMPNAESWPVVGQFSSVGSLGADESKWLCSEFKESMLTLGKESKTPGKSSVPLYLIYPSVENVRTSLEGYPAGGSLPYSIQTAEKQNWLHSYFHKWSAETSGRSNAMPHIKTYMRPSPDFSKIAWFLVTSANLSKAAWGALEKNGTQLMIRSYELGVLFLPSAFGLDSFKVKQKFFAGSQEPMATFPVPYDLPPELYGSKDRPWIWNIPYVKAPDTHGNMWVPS
Sequence of TOP2-DNA covalent cleavage complexes (TOP2cc) in CCRF-CEM cells (P11388 whole entry, one chain of several): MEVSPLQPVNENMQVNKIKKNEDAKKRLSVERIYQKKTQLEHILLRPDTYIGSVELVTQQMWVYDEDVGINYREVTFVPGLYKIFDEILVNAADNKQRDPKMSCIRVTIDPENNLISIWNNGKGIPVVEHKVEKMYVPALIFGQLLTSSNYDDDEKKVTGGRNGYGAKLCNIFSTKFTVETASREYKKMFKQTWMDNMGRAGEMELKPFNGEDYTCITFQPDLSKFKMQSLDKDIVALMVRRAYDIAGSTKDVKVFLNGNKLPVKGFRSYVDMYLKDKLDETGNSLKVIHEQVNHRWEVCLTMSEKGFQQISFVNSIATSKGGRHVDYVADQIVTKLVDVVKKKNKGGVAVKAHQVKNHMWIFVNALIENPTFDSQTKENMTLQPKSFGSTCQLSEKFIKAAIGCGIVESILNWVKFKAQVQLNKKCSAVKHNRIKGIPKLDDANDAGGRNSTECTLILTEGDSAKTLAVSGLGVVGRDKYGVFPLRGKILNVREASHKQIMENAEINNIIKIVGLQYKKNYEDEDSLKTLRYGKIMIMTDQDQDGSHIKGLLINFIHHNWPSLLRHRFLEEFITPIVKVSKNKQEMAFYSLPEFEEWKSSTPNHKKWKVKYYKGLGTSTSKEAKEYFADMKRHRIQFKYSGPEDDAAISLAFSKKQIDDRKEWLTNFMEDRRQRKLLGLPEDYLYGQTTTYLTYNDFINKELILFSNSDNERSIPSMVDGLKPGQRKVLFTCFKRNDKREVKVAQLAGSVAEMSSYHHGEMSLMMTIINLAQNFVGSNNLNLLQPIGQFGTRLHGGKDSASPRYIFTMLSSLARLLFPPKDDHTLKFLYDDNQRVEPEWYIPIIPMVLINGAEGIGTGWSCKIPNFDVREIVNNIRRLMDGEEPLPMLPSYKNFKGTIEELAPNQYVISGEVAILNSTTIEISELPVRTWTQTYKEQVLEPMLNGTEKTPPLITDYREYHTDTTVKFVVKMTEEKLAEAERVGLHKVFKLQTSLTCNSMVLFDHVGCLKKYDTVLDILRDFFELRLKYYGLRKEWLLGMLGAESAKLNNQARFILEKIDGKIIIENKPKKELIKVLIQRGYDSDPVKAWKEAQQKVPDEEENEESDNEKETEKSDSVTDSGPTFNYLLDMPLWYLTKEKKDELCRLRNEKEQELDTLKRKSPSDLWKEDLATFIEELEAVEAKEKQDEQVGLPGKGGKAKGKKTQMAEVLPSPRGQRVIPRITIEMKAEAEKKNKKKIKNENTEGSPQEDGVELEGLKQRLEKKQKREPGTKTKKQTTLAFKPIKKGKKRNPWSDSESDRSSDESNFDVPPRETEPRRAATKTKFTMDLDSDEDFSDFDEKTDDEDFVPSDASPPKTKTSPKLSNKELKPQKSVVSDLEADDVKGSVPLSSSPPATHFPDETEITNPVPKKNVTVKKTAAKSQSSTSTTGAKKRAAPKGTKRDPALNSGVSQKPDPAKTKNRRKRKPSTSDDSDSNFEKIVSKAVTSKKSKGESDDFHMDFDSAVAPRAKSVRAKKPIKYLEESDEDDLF

On to `Cc1oc2c(c1C(=O)Oc1ccc3ccccc3c1)C(=O)c1ncccc1C2=O` [Compound 40, 2-Naphthalenyl 2-methyl-4,9-dioxo-4,9-dihydrofuro[2,3-g]quinoline-3-carboxylate], for which the “TDP2 inhibitory activity (in words)” value at recombinant human TDP2 is “inactive”.
Same read-out and setting: the entry for `Cc1oc2c(c1C(=O)Oc1ccc3c(c1)OCO3)C(=O)c1ncccc1C2=O` [Compound 49, Benzo[d][1,3]dioxol-5-yl 2-methyl-4,9-dioxo-4,9-dihydrofuro[2,3-g]quinoline-3-carboxylate] is “inactive”; for `CCOC(=O)c1c2c(n(C)c1C)C(=O)c1ncccc1C2=O` [Compound 72, ethyl 1,2-dimethyl-4,9-dioxo-4,9-dihydro-1H-pyrrolo[3,2-g]quinoline-3-carboxylate] it is “inactive”.
For `CCOC(=O)c1c(C)oc2c1C(=O)c1ncccc1C2=O` [Compound 1, Ethyl 2-methyl-4,9-dioxo-4,9-dihydrofuro[2,3-g]quinoline-3-carboxylate], the “TOP1 relaxing activity inhibition (in words)” value on TOP1 [1] is recorded as “did not inhibit”. For the same compound, the “TOP2 relaxing activity inhibition (in words)” value in the test on TOP2 was “did not inhibit”. The “TDP1 inhibition (in words)” value on recombinant TDP1 is “did not inhibit”.
For `CCOC(=O)c1n[nH]c2c1C(=O)c1ncccc1C2=O` [Compound 75, Ethyl 4,9-dioxo-4,9-dihydro-1H-pyrazolo[3,4-g]quinoline-3-carboxylate], on recombinant human TDP2, the “TDP2 inhibitory activity (in words)” value was “inactive”.
Regarding `Cc1oc2c(c1C(=O)Oc1ccc(C(=O)c3ccccc3)cc1)C(=O)c1ncccc1C2=O` [Compound 46, 4-Benzoylphenyl 2-methyl-4,9-dioxo-4,9-dihydrofuro[2,3-g]quinoline-3-carboxylate], the “TDP2 inhibitory activity (in words)” value on recombinant human TDP2 is “inactive”.
Consider `CCOC(=O)c1noc2c1C(=O)c1ncccc1C2=O` [Compound 73, Ethyl 4,9-dioxo-4,9-dihydroisoxazolo[5,4-g]quinoline-3-carboxylate], for which, on TOP1 [1], the “TOP1 relaxing activity inhibition (in words)” value is “do not have inhibitory potency; also recorded: no activity”. The “TOP2 relaxing activity inhibition (in words)” value in the test on TOP2 is recorded as “do not have inhibitory potency; also recorded: no activity”. The “TOP1-mediated DNA cleavage, formation of covalent TOP1-DNA complex (in words)” value at TOP1 [2] is “do not have inhibitory potency”. Besides, the “TDP1 inhibition (in words)” value on recombinant TDP1 is “no activity”.
Take `CCOC(=O)c1noc2c1C(=O)c1cccnc1C2=O` [Compound 74, Ethyl 4,9-dioxo-4,9-dihydroisoxazolo[4,5-g]quinoline-3-carboxylate]: on TOP1 [1], the “TOP1 relaxing activity inhibition (in words)” value is recorded as “do not have inhibitory potency; also recorded: no activity”. For the same compound, the “Induction of TOP2cc formation (ICE assay, in words)” value in test [3] is “unable to induce the formation of TOP2cc”. Further, in the test on TOP2, the “TOP2 relaxing activity inhibition (in words)” value is given as “do not have inhibitory potency; also recorded: no activity”. Also, the “TOP1-mediated DNA cleavage, formation of covalent TOP1-DNA complex (in words)” value at TOP1 [2] is listed as “do not have inhibitory potency”. Besides, the “TDP1 inhibition (in words)” value at recombinant TDP1 is “no activity”.
Consider `CCOC(=O)c1c(C)[nH]c2c1C(=O)c1cccnc1C2=O` [Compound 70, ethyl 2-methyl-4,9-dioxo-4,9-dihydro-1H-pyrrolo[3,2-g]quinoline-3-carboxylate], for which the “TDP2 inhibitory activity (in words)” value at recombinant human TDP2 was “inactive”.
Take `CCOC(=O)c1n[nH]c2c1C(=O)c1cccnc1C2=O` [Compound 76, Ethyl 4,9-dioxo-4,9-dihydro-1H-pyrazolo[4,3-g]quinoline-3-carboxylate]: the “TDP2 inhibitory activity (in words)” value on recombinant human TDP2 is “inactive”.

The values above are taken from publication PMC5930004 (European journal of medicinal chemistry, 2018).
